# Experimental data as given in ChEMBL document CHEMBL3877241 (J Med Chem, 2016).
# Activity calls are given as the source filed them. The rule behind the calls is not given here.
# Legend:
# [1] = Antiproliferative activity against human MOLM14 cells harboring FLT3-ITD mutant after 48 hrs by CellTiter-Glo assay; type: functional, cell-based; conditions: MOLM-14, 48 h
# [2] = target: Histone deacetylase 1 (Homo sapiens, UniProt Q13547); test: Inhibition of full length human recombinant C-terminal FLAG/His-tagged HDAC1 (1 to 482 residues) expressed in sf21 cells preincubated with enzyme followed by fluorogenic Arg-His-Lys-Lys(Ac)-AMC substrate addition measured after 2 hrs by fluorescence assay
# Sequence of Histone deacetylase 1 (Q13547 whole entry, the tested form may be a part): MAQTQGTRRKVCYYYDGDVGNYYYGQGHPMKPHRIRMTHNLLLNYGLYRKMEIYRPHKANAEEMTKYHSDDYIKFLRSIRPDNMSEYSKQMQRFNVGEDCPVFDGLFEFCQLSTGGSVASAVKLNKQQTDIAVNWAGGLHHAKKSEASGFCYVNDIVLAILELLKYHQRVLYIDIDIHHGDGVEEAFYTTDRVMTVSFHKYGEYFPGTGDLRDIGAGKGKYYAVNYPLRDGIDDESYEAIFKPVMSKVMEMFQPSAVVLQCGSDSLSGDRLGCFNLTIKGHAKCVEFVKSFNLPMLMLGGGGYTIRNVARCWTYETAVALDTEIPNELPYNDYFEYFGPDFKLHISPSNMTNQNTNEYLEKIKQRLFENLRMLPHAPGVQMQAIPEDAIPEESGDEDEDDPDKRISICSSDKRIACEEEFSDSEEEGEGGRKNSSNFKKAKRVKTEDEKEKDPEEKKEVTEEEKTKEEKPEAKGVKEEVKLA
# [3] = target: T1, Protein deacetylase HDAC6 (Homo sapiens) (UniProt Q9UBN7); test: Inhibition of HDAC6 in HEL 92.1.7 cells harboring JAK2 V617F mutant assessed as increase in acetylated tubulin level at 0.1 uM after 1 hr by immunoblot method; type: cell-based
# T1 sequence (whole entry): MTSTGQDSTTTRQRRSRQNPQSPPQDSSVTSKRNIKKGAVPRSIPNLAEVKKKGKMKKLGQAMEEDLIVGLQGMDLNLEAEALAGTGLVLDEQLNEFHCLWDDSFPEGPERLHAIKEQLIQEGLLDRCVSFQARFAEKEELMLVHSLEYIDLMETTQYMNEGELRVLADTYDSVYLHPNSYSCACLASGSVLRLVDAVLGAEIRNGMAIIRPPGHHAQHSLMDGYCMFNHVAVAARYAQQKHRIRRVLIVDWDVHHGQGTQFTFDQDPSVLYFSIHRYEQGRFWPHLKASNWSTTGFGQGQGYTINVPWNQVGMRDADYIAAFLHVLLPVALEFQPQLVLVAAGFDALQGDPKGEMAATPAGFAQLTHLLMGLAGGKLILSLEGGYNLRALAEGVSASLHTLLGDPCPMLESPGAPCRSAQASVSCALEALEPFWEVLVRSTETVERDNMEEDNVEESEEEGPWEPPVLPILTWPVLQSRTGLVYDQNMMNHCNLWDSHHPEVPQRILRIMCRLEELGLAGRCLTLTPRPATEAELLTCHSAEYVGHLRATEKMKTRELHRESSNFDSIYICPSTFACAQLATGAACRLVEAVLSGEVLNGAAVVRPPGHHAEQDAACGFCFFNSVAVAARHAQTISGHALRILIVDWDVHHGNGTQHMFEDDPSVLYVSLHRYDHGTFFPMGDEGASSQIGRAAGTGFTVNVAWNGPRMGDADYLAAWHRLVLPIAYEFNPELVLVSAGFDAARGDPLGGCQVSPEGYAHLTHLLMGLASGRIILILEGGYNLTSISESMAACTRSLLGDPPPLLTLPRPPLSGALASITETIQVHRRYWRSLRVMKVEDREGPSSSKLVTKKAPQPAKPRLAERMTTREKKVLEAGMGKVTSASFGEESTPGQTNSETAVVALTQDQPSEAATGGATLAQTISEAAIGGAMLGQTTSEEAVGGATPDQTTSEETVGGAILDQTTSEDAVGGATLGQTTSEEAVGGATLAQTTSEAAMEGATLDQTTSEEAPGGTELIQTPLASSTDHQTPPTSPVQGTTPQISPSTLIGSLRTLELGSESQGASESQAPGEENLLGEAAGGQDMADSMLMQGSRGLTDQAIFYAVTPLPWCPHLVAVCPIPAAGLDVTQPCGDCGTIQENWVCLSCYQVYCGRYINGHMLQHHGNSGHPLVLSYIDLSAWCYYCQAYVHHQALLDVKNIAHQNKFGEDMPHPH
# Method in brief: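 HEL92.1.7 cells seeded at 5x10^5/mL and treated 1 h at 0, 0.1, 0.5 and 1 μM. Lysed in RIPA with phosphatase/protease inhibitors, run on 10% SDS-PAGE and blotted to PVDF. Probed for acetyl-tubulin, acetyl-H3 (Lys9/Lys14), p-JAK2 (Y1007/1008) and p-STAT5 (Tyr694); membranes re-probed for tubulin, H3, JAK2 and STAT5. Quantified by densitometry.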
# [4] = target: Mast/stem cell growth factor receptor Kit (Homo sapiens, UniProt P10721); test: Inhibition of human KIT (I571 to D952 residues) expressed in bacterial expression system by KINOMEScan assay
# Sequence of Mast/stem cell growth factor receptor Kit (P10721 whole entry, the tested form may be a part): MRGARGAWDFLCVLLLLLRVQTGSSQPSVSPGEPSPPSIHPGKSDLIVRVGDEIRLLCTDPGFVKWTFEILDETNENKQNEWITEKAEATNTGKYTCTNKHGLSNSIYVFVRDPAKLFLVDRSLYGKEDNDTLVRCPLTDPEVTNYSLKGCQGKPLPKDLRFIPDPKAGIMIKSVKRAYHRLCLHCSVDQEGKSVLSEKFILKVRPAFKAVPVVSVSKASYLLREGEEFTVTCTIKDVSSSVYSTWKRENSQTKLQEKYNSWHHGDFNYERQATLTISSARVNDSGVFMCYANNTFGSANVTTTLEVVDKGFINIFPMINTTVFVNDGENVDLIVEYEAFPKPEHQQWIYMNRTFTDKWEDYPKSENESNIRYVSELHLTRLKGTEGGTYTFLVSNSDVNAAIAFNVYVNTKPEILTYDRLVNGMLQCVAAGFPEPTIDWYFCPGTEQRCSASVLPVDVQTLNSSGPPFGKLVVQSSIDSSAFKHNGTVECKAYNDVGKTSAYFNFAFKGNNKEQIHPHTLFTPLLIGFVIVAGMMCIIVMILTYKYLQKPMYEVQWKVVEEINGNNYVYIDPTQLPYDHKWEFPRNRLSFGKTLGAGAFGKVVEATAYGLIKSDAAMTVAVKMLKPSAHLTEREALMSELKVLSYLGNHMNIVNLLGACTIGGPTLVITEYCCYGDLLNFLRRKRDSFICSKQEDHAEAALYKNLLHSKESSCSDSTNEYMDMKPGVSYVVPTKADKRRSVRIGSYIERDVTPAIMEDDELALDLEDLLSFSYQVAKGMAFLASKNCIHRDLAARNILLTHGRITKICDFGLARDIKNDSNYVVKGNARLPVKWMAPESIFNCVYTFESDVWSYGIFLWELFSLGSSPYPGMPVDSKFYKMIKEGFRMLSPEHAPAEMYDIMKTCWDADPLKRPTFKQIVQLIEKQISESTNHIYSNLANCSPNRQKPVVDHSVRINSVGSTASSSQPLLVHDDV
# [5] = target: Non-receptor tyrosine-protein kinase TYK2 (Homo sapiens, UniProt P29597); test: Inhibition of human TYK2 (V877 to C1187 residues) expressed in mammalian expression system assessed as residual activity at 100 nM by KINOMEScan assay relative to control
# Sequence of Non-receptor tyrosine-protein kinase TYK2 (P29597 whole entry, the tested form may be a part): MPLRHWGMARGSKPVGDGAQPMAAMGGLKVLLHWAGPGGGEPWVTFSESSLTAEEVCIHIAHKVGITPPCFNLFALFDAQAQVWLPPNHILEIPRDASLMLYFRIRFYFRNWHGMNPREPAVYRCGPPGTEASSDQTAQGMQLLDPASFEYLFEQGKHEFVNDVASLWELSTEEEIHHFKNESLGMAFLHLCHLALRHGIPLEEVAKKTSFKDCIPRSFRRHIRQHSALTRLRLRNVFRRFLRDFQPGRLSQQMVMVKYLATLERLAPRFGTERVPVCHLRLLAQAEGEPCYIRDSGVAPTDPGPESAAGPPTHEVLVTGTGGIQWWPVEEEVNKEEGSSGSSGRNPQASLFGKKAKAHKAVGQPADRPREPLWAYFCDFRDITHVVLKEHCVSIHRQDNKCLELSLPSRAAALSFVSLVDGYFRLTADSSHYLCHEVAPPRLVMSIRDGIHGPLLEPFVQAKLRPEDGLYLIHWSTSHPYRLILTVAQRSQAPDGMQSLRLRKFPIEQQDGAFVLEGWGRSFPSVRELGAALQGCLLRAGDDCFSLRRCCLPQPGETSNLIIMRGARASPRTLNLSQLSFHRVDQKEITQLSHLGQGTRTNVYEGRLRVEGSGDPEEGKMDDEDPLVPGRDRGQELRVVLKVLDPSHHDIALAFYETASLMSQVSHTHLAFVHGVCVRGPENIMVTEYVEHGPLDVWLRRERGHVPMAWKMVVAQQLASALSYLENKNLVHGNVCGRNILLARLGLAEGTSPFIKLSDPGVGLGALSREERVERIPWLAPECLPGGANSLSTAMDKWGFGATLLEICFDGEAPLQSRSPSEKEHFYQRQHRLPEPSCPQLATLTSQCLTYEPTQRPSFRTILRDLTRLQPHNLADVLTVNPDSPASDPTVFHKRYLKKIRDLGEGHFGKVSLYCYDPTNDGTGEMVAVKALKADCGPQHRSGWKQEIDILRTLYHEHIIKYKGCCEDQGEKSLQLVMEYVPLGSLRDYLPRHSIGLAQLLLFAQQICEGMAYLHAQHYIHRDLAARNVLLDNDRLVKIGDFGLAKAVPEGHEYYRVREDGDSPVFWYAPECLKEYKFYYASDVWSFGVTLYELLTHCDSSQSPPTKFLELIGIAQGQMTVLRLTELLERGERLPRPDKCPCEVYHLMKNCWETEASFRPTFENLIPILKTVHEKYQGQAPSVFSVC
# Method in brief: (§1)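 DiscoveRx competition-binding panel of 97 kinases, measuring binding to the kinase ATP site rather than catalytic turnover. The test compound was run at a single 100 nM concentration. Results are given as % of control binding.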
# [6] = system: MOLM-14; test: Induction of apoptosis in human MOLM14 cells assessed as necrotic cells at 3 uM after 48 hrs by Annexin-V FITC/propidium iodide staining based flow cytometry (reference value: 0.1%); type: functional
# Method in brief: (§2)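 MOLM-14 cells treated 48 h at the stated concentrations; doxorubicin as positive control. Stained with Annexin V-FITC and propidium iodide and analysed by flow cytometry (at least 10,000 events). Gated quadrants: Annexin V−/PI− viable, Annexin V+/PI− early apoptotic, Annexin V+/PI+ late apoptotic.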
# [7] = system: MOLM-14; test: Induction of apoptosis in human MOLM14 cells assessed as necrotic cells at 0.75 uM after 48 hrs by Annexin-V FITC/propidium iodide staining based flow cytometry (reference value: 0.1%); type: functional; method in brief: as §2
# [8] = target: T2, High affinity nerve growth factor receptor (Homo sapiens, UniProt P04629); test: Inhibition of human NTRK1 (G475 to G790 residues) expressed in mammalian expression system by KINOMEScan assay
# Target sequence in this assay (P04629 whole entry, the tested form may be a part): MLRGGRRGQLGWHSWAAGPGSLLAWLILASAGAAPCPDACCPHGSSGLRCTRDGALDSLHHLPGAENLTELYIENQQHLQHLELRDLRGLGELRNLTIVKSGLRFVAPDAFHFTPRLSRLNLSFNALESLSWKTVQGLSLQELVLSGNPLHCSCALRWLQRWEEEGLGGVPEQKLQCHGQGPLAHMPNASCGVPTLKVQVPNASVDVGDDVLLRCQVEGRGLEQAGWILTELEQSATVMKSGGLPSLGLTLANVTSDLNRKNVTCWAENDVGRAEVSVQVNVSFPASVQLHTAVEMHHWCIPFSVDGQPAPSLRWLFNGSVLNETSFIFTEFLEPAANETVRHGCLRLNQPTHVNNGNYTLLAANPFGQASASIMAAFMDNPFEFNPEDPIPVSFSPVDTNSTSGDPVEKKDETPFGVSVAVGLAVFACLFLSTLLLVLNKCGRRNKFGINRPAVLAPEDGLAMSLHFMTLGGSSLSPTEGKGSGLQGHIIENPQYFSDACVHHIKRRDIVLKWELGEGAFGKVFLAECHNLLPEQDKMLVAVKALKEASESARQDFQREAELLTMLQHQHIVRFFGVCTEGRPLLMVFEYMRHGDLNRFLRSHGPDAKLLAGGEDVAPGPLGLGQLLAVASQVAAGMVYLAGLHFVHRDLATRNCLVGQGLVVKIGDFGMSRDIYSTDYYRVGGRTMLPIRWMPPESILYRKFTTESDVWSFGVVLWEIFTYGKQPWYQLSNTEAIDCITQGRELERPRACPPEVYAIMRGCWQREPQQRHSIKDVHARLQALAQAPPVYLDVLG
# [9] = target: Tyrosine-protein kinase JAK2 (Homo sapiens, UniProt O60674); test: Inhibition of JAK2 (unknown origin) preincubated for 20 mins followed by [33P]ATP addition measured after 120 mins by Hotspot assay
# [10] = system: MOLM-14; test: Induction of apoptosis in human MOLM14 cells assessed as early apoptotic cells at 0.75 uM after 48 hrs by Annexin-V FITC/propidium iodide staining based flow cytometry (reference value: 3.6 to 3.7%); type: functional; method in brief: as §2
# [11] = Antiproliferative activity against human HL60 cells; type: functional, cell-based; conditions: HL-60
# [12] = target: Histone deacetylase 2 (Homo sapiens, UniProt Q92769); test: Inhibition of full length human recombinant C-terminal GST-tagged HDAC2 (1 to 488 residues) expressed in insect cells preincubated with enzyme followed by fluorogenic Arg-His-Lys-Lys(Ac)-AMC substrate addition measured after 2 hrs by fluorescence assay
# Sequence of Histone deacetylase 2 (Q92769 whole entry, the tested form may be a part): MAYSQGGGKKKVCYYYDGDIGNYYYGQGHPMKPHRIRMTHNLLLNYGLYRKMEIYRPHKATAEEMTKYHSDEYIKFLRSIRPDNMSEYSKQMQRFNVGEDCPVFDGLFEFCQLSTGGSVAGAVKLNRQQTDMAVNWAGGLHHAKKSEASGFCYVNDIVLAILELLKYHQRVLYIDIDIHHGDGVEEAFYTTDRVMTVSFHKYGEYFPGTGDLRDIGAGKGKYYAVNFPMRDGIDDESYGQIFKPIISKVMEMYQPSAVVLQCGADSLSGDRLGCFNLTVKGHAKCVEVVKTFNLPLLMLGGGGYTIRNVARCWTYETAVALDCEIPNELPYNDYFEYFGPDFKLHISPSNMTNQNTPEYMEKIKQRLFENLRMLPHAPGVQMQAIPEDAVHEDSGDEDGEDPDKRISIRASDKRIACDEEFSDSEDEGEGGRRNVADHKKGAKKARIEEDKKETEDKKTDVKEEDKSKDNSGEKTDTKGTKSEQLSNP
# [13] = system: MOLM-14; test: Induction of apoptosis in human MOLM14 cells assessed as live cells at 3 uM after 48 hrs by Annexin-V FITC/propidium iodide staining based flow cytometry (reference value: 94 to 94.1%); type: functional; method in brief: as §2
# [14] = target: Mitogen-activated protein kinase 10 (Homo sapiens, UniProt P53779); test: Inhibition of human MAPK10 (V28 to Q422 residues) expressed in mammalian expression system assessed as residual activity at 100 nM by KINOMEScan assay relative to control; method in brief: as §1
# Sequence of Mitogen-activated protein kinase 10 (P53779 whole entry, the tested form may be a part): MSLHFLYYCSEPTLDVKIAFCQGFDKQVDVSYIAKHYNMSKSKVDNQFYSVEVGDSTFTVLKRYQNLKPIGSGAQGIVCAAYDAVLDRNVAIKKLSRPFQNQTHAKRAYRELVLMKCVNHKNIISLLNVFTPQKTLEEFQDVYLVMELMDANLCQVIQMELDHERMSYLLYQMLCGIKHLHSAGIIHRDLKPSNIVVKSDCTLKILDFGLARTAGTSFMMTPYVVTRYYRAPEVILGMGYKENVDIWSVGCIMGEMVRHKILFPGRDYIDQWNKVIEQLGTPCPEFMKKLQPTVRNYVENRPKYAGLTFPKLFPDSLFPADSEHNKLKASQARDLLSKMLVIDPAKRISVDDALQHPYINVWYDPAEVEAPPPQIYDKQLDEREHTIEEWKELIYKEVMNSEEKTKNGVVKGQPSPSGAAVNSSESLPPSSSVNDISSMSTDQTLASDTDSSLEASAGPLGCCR
# [15] = target: T2, High affinity nerve growth factor receptor; test: Inhibition of human NTRK1 (G475 to G790 residues) expressed in mammalian expression system assessed as residual activity at 100 nM by KINOMEScan assay relative to control; method in brief: as §1
smiles,measurement,setting,value
O=C(CCCCCCOc1ccc2cc1COC/C=C/COCc1cccc(c1)-c1ccnc(n1)N2)NO,IC50,[1],1140 nM
same,IC50,[2],222 nM
same,inhibition,[3],Active
same,IC50,[4],1000 to 10000 nM
same,Activity,[5],4.9%
same,Activity,[6],1.3%
same,Activity,[7],0%
same,IC50,[8],1000 to 10000 nM
same,IC50,[9],1.4 nM
same,Activity,[10],13.3%
same,IC50,[11],4000 nM
same,IC50,[12],49 nM
same,Activity,[13],29.9%
same,Activity,[14],29%
same,Activity,[15],13%
